Rows were chosen to be rich in hits. Some 5.9% of all compounds tested hit in one or more screens of this group.
KDM4C inh: blocks human GASC-1 (KDM4C) demethylase activity | Q9H3R0 | GST-KDM4C 2-372, H3K9me3 peptide, LANCE TR-FRET | inhibition, % at 12.5 µM | actives 0.15% (n = 96,000) | AID 720574;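 active = mean replicate inhibition above about 25%, with at least 55% of replicates also reaching it, limit read from the data, passing the limit was not always enough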
Target sequence (Q9H3R0 2-372 limits assumed): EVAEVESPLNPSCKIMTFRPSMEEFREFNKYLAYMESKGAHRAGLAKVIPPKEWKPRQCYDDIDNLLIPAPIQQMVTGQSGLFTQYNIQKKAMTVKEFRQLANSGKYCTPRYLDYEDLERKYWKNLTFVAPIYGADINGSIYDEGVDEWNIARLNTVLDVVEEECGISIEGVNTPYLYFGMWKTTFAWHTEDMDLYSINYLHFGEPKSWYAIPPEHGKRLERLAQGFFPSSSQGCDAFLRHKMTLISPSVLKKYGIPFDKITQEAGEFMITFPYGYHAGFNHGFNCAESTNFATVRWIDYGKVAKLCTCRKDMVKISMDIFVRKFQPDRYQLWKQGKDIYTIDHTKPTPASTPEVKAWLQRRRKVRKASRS
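Assay system: GST-GASC-1 enzyme fragment 2-372 | Amount: 10 nM enzyme | Medium: HEPES buffer, pH 7.5, plus ascorbate | Reagent: H3K9me3 peptide substrate, Fe(II), 2-oxoglutarate | Doses: Single-point compound screen | Incubation: 30 min demethylation and 1 h detection at room temperature | Measured by: LANCE TR-FRET, excitation 340 nm, emissions 618 and 671 nm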
Pf Dd2 inh: inhibitors of Plasmodium falciparum Dd2 growth. P. falciparum Dd2 growth, SYBR Green, 72 h; stronger effect = lower value. activity change, % at 10 µM. actives 2.3% (n = 94,000). AID 1159554; in the data active = activity change below about -80%
T cruzi growth: T. cruzi proliferation inhibition; T. cruzi beta-gal in NIH3T3, GalScreen luminescence, 90 h; inhibition, % at 8.34 µM; actives 5.9% (n = 77,000); AID 624255;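 active = mean inhibition above about 93%, with at least 55% of replicates each passing it, limit read from the data, passing the limit was not always enough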
IDH1 mut inh: inhibitors of human IDH1 R132H; IDH1 R132H reductase, diaphorase/resazurin fluorescence, 60 min; inhibition, % at 10 µM; actives 0.18% (n = 70,000); in the data active = inhibition above about 34%;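 also: 0% = DMSO and 100% = no enzyme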
* = called active by the depositor; x = no result given; ! = a repeat was not active.

SMILES | KDM4C inh | Pf Dd2 inh | T cruzi growth | IDH1 mut inh
CCCC#Cc1ccc2c(c1)O[C@H](CN(C)C(=O)c1cccnc1)[C@@H](C)CN([C@H](C)CO)S2(=O)=O | -1 | -7 | 72 | 0
C/C=C/c1ccc([C@H]2[C@@H](CO)N3CCCCN(S(=O)(=O)c4ccc(OC)cc4)C[C@H]23)cc1 | 13 | -70 | 85 | x
Cc1noc(C)c1NC(=O)Nc1ccc2c(c1)C(=O)N([C@@H](C)CO)C[C@H](C)[C@@H](CN(C)C(=O)CCCN(C)C)OCCCC[C@H](C)O2 | 1 | 56 | x | 3
O=C(C[C@H]1CC[C@H](NS(=O)(=O)c2ccc(F)cc2)[C@H](CO)O1)NCCN1CCCCC1 | -1 | -4 | 31 | 0
C[C@H](CO)N1C[C@H](C)[C@@H](CN(C)C(=O)Nc2cccc3ccccc23)OCCCC[C@H](C)Oc2ccc(NC(=O)Nc3ccccc3)cc2C1=O | 1 | 12 | 55 | 1
COc1ccc(C#Cc2ccc3c(c2)O[C@@H](CN(C)C(=O)Nc2cccc(OC)c2)[C@H](C)CN([C@@H](C)CO)S3(=O)=O)cc1 | x | -88* | 61 | x
N#Cc1ccc(-c2ccc(C3[C@@H]4CN(Cc5ccccc5F)C[C@H]3N4)cc2)cc1 (some centres not stated) | 14 | -89*! | x | x
COc1ccc(CN(C)C[C@@H]2OCCCC[C@@H](C)Oc3ccc(NC(=O)Nc4ccc(OC)cc4)cc3C(=O)N([C@H](C)CO)C[C@@H]2C)cc1 | x | 37 | 35 | 1
COc1ccc2c3c([nH]c2c1)[C@@H](CO)N(Cc1ccncc1)CC31CCN(Cc2ccc(-c3ccccn3)cc2)CC1 | 1 | -91* | x | x
C[C@@H]1CN([C@@H](C)CO)C(=O)c2cc(Br)cnc2O[C@@H]1CN(C)C(=O)C1CCOCC1 | 39* | 42 | -13 | 19
CO[C@@H]1CN(C)C(=O)c2ccc(NC(=O)c3ccccc3)cc2OC[C@H](C)N(C)C[C@@H]1C | 19 | x | -10 | 89*
CC(=O)N(C)C[C@H]1OCc2ccccc2-c2c(n(C)c3ccccc23)C(=O)N([C@@H](C)CO)C[C@H]1C | 0 | 32 | -24 | -1
C[C@@H]1CN([C@H](C)CO)C(=O)c2c(c3ccccc3n2C)-c2ccccc2CO[C@@H]1CN(C)Cc1cccc(C(F)(F)F)c1 | -3 | -87* | x | x
C[C@H](CO)N1C[C@H](C)[C@H](CN(C)C(=O)Nc2cccc3ccccc23)OCCCC[C@H](C)Oc2ccc(NC(=O)Cc3ccccc3)cc2C1=O | -3 | -82* | 42 | x
O=C(C1CC1)N1CCCCN2[C@H](C1)[C@H](c1ccc(C#CC3(O)CCCC3)cc1)[C@@H]2CO | x | 10 | 70 | x
C[C@@H]1CN([C@@H](C)CO)C(=O)Cc2cc(NS(=O)(=O)c3cccs3)ccc2O[C@H]1CN(C)Cc1ccc(C(=O)Nc2ccccc2N)cc1 | 0 | -23 | 21 | 0
C[C@@H]1CN([C@H](C)CO)C(=O)c2cccc(NC(=O)C3CCOCC3)c2O[C@H]1CN(C)Cc1ccc(-c2ccccc2)cc1 | -1 | -84* | 71 | -2
CO[C@@H]1CN(C)C(=O)c2cc(NS(C)(=O)=O)ccc2OC[C@H](C)N(C(=O)CC2CC2)C[C@H]1C | 0 | 11 | 25 | 0
C[C@H](CO)N1C[C@H](C)[C@@H](CN(C)CC2CCCCC2)OCCCC[C@H](C)Oc2ccc(NC(=O)Nc3ccc(C(F)(F)F)cc3)cc2C1=O | -2 | -41 | 84 | x
N#Cc1cccc(-c2ccc(C3[C@@H]4CN(Cc5ccccc5)C[C@H]3N4)cc2)c1 (some centres not stated) | 1 | -91*! | x | x
C[C@@H]1CN([C@@H](C)CO)C(=O)c2cc(-c3cncnc3)cnc2O[C@@H]1CN(C)C(=O)Nc1ccc2c(c1)OCO2 | 2 | 58 | 44 | -1
C[C@H]1CN([C@@H](C)CO)C(=O)c2c(c3ccccc3n2C)-c2ccccc2CO[C@@H]1CN(C)Cc1ccc(F)cc1 | -3 | -83* | x | x
C[C@H]1CN([C@@H](C)CO)C(=O)Cc2cc(NC(=O)CCC(F)(F)F)ccc2O[C@H]1CN(C)S(C)(=O)=O | 3 | -87* | -1 | -1
C[C@H]1CCCCO[C@@H](CN(C)CC2CCCCC2)[C@@H](C)CN([C@@H](C)CO)C(=O)c2cc(NC(=O)CCCN(C)C)ccc2O1 | 1 | -89* | 18 | x
COc1ccc(-c2ccc3c(c2)[C@@H]2[C@@H](CCN2C(=O)Cc2cccnc2)[C@H](CO)N3C)cc1 | -1 | -3 | 76 | x
C[C@H]1CN([C@@H](C)CO)S(=O)(=O)c2ccc(/C=C/c3ccccc3)cc2O[C@H]1CN(C)Cc1ccc(C(=O)O)cc1 | 6 | -51 | 72 | 0
CCS(=O)(=O)N1CC2(CN(Cc3ccccc3F)[C@H](CO)c3[nH]c4cc(OC)ccc4c32)C1 | -2 | -82* | x | x
C[C@@H]1CN([C@H](C)CO)C(=O)c2cc(NC(=O)C3CCCCC3)ccc2O[C@@H](C)CCCCO[C@@H]1CN(C)S(=O)(=O)c1cccs1 | -2 | -84* | 34 | x
C/C=C/c1ccc2c(c1)[C@H]1[C@H](CCN1C(=O)c1ccc3c(c1)OCO3)[C@H](CO)N2 | 0 | -90* | x | x
C[C@H]1CN([C@@H](C)CO)C(=O)c2cccc(NC(=O)C3CCOCC3)c2O[C@H]1CN(C)C(=O)Nc1cccc2ccccc12 | 4 | -19 | 6 | -1

Bioassay records: PubChem BioAssay, Broad Institute
